High-throughput results: PubChem BioAssay, Broad Institute
An excerpt weighted towards active compounds, which were near 3.4% of everything screened.
SIRT5 block: SIRT5 desuccinylase inhibitors, primary screen, biochemical, fluorescence imaging, single point, set 5; NAD-dependent protein deacylase sirtuin-5, mitochondrial (Homo sapiens), Q9NXA8; Purified SirT5, succinyl-peptide AMC, trypsin-coupled fluorescence; inhibition, % at 15 µM; actives 1.1% (n = 330,000); AID 652115, 2013; in the data active = inhibition above about 15%
Ecoli rRNA inh: reduced GFP signal of wild-type E. coli, primary screen, bacterial rRNA inhibitor project, GFP/RFP fluorescence, OD600, single point | E. coli WT GFP vs humanized-ribosome RFP mutants, 24 h; stronger effect = lower value; DMSO median 0, no signal -100 | GFP signal change (wild-type ribosome), % (test concentration not listed) | actives 1.6% (n = 350,000);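 active = significant combined selectivity score with lowered wild-type GFP, culture density cut under 30%, mutant RFP and density less affected; inactive = any of these conditions unmet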
E-sel inducer: E-selectin induction in HUVECs, primary screen, imaging, HUVEC, immunofluorescence imaging, single point | actives 0.37% (n = 260,000) | P16581 | normalized: neutral wells 0, TNF-alpha wells 100 | activation, % at 7.58 µM | AID 686992, 2013;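 active = mean E-selectin-positive cell signal at least 10% of the positive control, reached in at least 60% of replicates, without over 20% cell loss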
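System: HUVEC / Compound: single concentration / Signal: immunofluorescence imaging / Read-out: percent E-selectin-positive cells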
AF4-AF9 inh: inhibitors of AF4 peptide binding to AF9, primary screen, biochemical, AlphaScreen, biotin-AF4 peptide, FLAG-AF9, single point. Protein AF-9 (Homo sapiens), P42568. inhibition, % at 10 µM. actives 0.47% (n = 350,000). AID 651704, 2012;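 active = every replicate reaching a set inhibition limit, whatever the replicate mean, cut at about 25% in these data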;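 note: 0% = plate neutral control median and 100% = total signal loss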
Target sequence (P42568 whole entry, looked up): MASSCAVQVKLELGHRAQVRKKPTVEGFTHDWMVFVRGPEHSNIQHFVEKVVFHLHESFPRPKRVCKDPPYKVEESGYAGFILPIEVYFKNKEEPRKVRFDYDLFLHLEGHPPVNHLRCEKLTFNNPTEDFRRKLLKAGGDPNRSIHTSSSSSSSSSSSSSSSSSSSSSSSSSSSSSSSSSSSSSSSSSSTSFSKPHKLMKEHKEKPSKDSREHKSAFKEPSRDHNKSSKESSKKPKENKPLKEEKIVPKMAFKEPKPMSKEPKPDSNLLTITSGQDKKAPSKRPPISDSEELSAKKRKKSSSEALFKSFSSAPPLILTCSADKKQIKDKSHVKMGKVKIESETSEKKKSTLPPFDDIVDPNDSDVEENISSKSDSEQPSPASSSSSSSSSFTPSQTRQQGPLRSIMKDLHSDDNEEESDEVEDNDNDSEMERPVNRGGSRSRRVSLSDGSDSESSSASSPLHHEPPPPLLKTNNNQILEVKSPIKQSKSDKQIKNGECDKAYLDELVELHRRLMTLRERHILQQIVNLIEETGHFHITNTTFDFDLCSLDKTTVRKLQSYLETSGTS
S100A4 MyoIIA: inhibitors of S100A4-myosin IIA peptide binding, primary screen, biochemical, fluorescence polarization, TAMRA-MyoIIA peptide; Protein S100-A4 (Homo sapiens), P26447; inhibition, % at 10.7 µM; actives 0.14% (n = 360,000); AID 652163, 2013;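 active = mean inhibition of at least 70% across replicates, with every replicate also reaching that level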
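Assay system: human S100A4 monomer with TAMRA-labelled myosin IIA peptide / Buffer or medium: Calcium-containing HEPES buffer, pH 7.2 / Reagent: TAMRA-labelled myosin IIA heavy-chain peptide probe, 5 nM / Compound: one dose per compound / Timing: polarization read 5 min after assay mix addition, stable 5–60 min / Benchmarks: neutral control DMSO, positive control TFP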
ERAP1 HTS inh: human ERAP1 aminopeptidase inhibitors, primary screen, biochemical, single point, plate reader. inhibition, % at 10.7 µM. recombinant ERAP1, Leu-AMC fluorescence, 60 min. Endoplasmic reticulum aminopeptidase 1 (Homo sapiens), Q9NZ08. actives 0.15% (n = 340,000). AID 652197, 2013;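 active = mean replicate inhibition of at least 30%, or all replicates individually reaching that 30% level; inactive = mean below 30% and not every replicate reaching it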;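 note: 0% = neutral control wells and 100% = L-leucinethiol positive control wells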
AlphaScreen intf: AlphaScreen signal interference counter-screen, dose response, artefact control, biochemical, cherry-picked samples, luminescence; AID 720494, 2013; AC50, µM (highest dose often 12 µM), for inactives: at the highest dose activity change, negative = inhibition; shares compounds with AF4-AF9 inh; actives 45% (n = 530); cut-off not given, nearly all actives have AC50 up to about 14 µM
Starred values were filed as active, the others as inactive; ? = inconclusive; . = not tested or not shown; + = active, no number; ! = a repeat was not active.

SMILES	SIRT5 block	Ecoli rRNA inh	E-sel inducer	AF4-AF9 inh	S100A4 MyoIIA	ERAP1 HTS inh	AlphaScreen intf
C[C@H](CO)N1C[C@H](C)[C@@H](CN(C)C(=O)Nc2ccccc2)OCc2cnnn2CCCC1=O	-1	-4	0	-1	1	-1	.
O=C(NC1CCCCC1)C(c1ccco1)N(C(=O)c1csnn1)c1ccccc1 (centres undefined)	2	.	.	0	-1	0	.
COc1ccc(-c2oc3ccccc3c(=O)c2OC(C)=O)cc1	-39	-30	3	55*	3	-6	7.3µM*
C[C@@H]1CN(C)C(=O)c2cc(N(C)C)ccc2O[C@H]1CN(C)C	.	1	.	.	.	.	.
O=C(C[C@H]1C=C[C@@H](NC(=O)Cc2cccnc2)[C@H](CO)O1)Nc1ccc(-c2ccccc2)cc1	0	0	1	-2	12	3	.
CCN1/C(=C/C(C)=C/c2sc3ccccc3[n+]2CC)Sc2ccccc21	7	-36	155*	66*	+	-3	6.3µM*
COc1cc(/C=N/N=C(N)N)ccc1OCc1ccc(Cl)cc1	0	-60	2	27*	0	-157	-26%
Cc1noc(C)c1NC(=O)Nc1ccc2c(c1)C(=O)N([C@H](C)CO)C[C@H](C)[C@@H](CN(C)S(=O)(=O)c1ccccc1)OCCCC[C@H](C)O2	4	-2	0	0	-3	0	.
CCCC(=O)N1CC2(CCN(C(=O)Nc3cccc(F)c3)CC2)c2c(n(C)c3cc(OC)ccc23)[C@H]1CO	.	-4	0	2	.	.	.
C[C@@H]1CN([C@H](C)CO)C(=O)Cc2cc(NC(=O)NC3CCCCC3)ccc2O[C@@H]1CN(C)Cc1ccc(C(=O)Nc2ccccc2N)cc1	8	-9	.	-2	-39	0	.
COc1ccc2c3c([nH]c2c1)[C@@H](CO)N(C)CC31CCN(C(=O)Nc2c(C)noc2C)CC1	2	3	0	-1	2	.	.
C[C@@H]1CN([C@@H](C)CO)C(=O)c2cc(NS(=O)(=O)c3cccs3)ccc2O[C@@H](C)CCCCO[C@@H]1CN(C)CC1CCCCC1	9	-1	0	5	3	-4	.
O=C(NN1C(=O)/C(=C/c2ccc(O)c(O)c2)SC1=S)c1ccccc1	10	-31*	.	?	6	6	-24%
C[C@H]1CN([C@@H](C)CO)C(=O)c2cc(N(C)C)ccc2O[C@@H]1CN(C)Cc1ccc(Cl)c(Cl)c1	.	-59	0	29*	-6	-1	-31%
CN(C)c1ccnc2c[cH-]cc12.[Fe].c1ccc(-[c-]2[c-](-c3ccccc3)[c-](-c3ccccc3)[c-](-c3ccccc3)[c-]2-c2ccccc2)cc1 (centres undefined)	-1	34	0	29*!	0	-1	-13%
O=C(C1CCCC1)N1CC(=O)N2[C@@H](CO)[C@@H](c3ccc(C#CCc4ccccc4)cc3)[C@@H]2C1	3	2	-1	-2	-1	2	.
COc1ccc2c3c(n(C)c2c1)[C@@H](CO)N(C(=O)CC1CC1)CC31CN(C(=O)CC2CC2)C1	-3	0	0	0	13	5	.
COc1ccccc1C(CCNCc1ccc(N(C)C)cc1)c1ccc(OC(C)C)cc1 (centres undefined)	3	-58	.	74*	-7	1	2.9µM*
COc1cc(/C=N/NC(=S)Nc2cccc(S(=O)(=O)N(C)C)c2)cc(OC)c1O	1	-1	.	16	0	-1	.
